In ChEMBL document CHEMBL2021777 (J Med Chem, 2012):
Active and inactive are the calls of the source. No cut-off for these calls is given here.

Key:
Brain = test: Half life in CD1 mouse brain at 5 mg/kg, po; assay type: ADME, organism-based; parameters: dose 5 mg/kg, route oral; settings: in vivo
Method in brief: (§1)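 Male CD-1 mice given a single oral gavage dose of 5 mg/kg; plasma and brain concentrations measured over time to derive half-lives, Cmax and Tmax.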

Plasma [1] = test: Tmax in CD1 mouse plasma at 5 mg/kg, po; assay type: ADME, organism-based; parameters: dose 5 mg/kg, route oral; settings: in vivo; method in brief: as §1
Nucleic Acid = test: Ratio of drug level in brain to plasma in CD1 mouse at 5 mg/kg, po; assay type: ADME, organism-based; parameters: dose 5 mg/kg, route oral
Method in brief: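 Male CD-1 mice, single 5 mg/kg oral gavage dose; brain-to-plasma ratio calculated as Cmax-brain/Cmax-plasma.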

Plasma [2] = test: Cmax in CD1 mouse plasma at 5 mg/kg, po at 10 mins; assay type: ADME, organism-based; parameters: dose 5 mg/kg, route oral; settings: in vivo
Method in brief: (§2)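 Male CD-1 mice received a single oral gavage dose of 5 mg/kg. Drug levels were measured in brain and plasma over time; Cmax and Tmax were taken from the concentration−time profiles.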

[3] = Cmax in CD1 mouse brain at 5 mg/kg, po at 30 mins; assay type: ADME, organism-based; parameters: dose 5 mg/kg, route oral; method in brief: as §2
Plasma [4] = test: Half life in CD1 mouse plasma at 5 mg/kg, po; assay type: ADME, organism-based; parameters: dose 5 mg/kg, route oral; settings: in vivo; method in brief: as §1
Mus musculus = test: Antidepressant activity in BALB/cJ mouse assessed as decrease in immobility at 10 mg/kg, po administered 30 mins prior to testing measured for 6 mins by forced swim test; assay type: functional, organism-based; parameters: dose 10 mg/kg
Method in brief: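 Male BALB/cJ mice, 8−10 weeks old, housed four per cage on a 12 h light−dark cycle. Drug in injectable water was given by oral gavage (10 mL/kg). After 30 min, each mouse was placed in a glass cylinder with 12 cm of ~23 °C water, and floating immobility was timed over a 6 min trial. Analysis was by ANOVA with Fisher's PLSD post hoc test.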

[5] = biological target: Muscarinic acetylcholine receptor M1 (Homo sapiens) (UniProt P11229); test: Displacement of [3H]QNB from M1 receptor at 10 uM
Plasma [6] = test: Plasma protein binding in CD1 mouse at 10 uM; assay type: ADME, cell-free
Method in brief: (§3)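 Binding measured at 10 μM in human plasma and CD-1 mouse plasma; reported as mean percent bound.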

[7] = biological target: Histamine H3 receptor (Homo sapiens) (UniProt Q9Y5N1); test: Displacement of [3H]alpha-methylhistamine from H3 histamine receptor at 10 uM
Plasma [8] = test: Plasma protein binding in human at 10 uM; assay type: ADME, cell-free; method in brief: as §3

Muscarinic acetylcholine receptor M1 (Homo sapiens), sequence (P11229 whole entry): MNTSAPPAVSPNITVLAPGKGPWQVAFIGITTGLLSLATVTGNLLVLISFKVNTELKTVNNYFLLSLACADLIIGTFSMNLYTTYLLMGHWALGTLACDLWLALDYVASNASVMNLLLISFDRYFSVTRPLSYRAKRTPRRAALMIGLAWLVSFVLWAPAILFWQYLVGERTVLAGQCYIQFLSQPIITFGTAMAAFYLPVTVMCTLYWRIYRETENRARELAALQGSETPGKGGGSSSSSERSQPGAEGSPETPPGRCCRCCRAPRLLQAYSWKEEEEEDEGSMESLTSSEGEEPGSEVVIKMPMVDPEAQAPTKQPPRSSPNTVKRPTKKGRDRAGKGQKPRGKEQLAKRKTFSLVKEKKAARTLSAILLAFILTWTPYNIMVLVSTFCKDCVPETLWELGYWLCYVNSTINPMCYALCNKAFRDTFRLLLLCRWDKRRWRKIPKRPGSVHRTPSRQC
Histamine H3 receptor (Homo sapiens), sequence (Q9Y5N1 whole entry): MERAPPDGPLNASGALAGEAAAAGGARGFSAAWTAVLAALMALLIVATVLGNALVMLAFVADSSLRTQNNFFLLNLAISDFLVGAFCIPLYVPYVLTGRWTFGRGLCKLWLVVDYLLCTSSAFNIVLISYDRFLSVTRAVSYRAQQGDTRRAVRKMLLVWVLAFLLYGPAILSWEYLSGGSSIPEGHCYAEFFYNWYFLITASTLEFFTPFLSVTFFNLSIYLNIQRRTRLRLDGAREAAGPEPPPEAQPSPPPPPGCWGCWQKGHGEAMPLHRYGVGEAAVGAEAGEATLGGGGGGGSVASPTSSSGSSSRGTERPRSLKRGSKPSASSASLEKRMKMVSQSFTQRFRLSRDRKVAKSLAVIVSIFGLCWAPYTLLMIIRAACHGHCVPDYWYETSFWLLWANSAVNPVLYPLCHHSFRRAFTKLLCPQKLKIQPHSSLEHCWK

COCC[C@H]1C[C@@H]1c1cncc(OC[C@@H]2CCN2)c1
t1/2 (Brain): 2.5 h | Tmax (Plasma [1]): 0.167 h | BPR (Nucleic Acid): 0.37 | Cmax (Plasma [2]): 359 ng/mL | Cmax [3]: 133 ng/mL | t1/2 (Plasma [4]): 2.4 h

CNC(=O)OCC[C@H]1C[C@@H]1c1cncc(OC[C@@H]2CCN2)c1
Activity (Mus musculus): Active | inhibition [5]: 12.9% | PPB (Plasma [6]): 23.8% | inhibition [7]: 5.7% | PPB (Plasma [8]): 8.4%
